Source: PubChem BioAssay
Insulin prom up: MIN6 insulin promoter up-regulation | MIN6 insulin promoter-GFP reporter, high-content imaging; hits give high values | AID 1625 | z-score at 5 µM | 190,000 compounds, 0.3% hits;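 active = z-score above 3 at 5 µM with at least 500 cells counted in the well; inconclusive = wells under 500 cells, flagged as cytotoxic or low count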
BB579 growth dn: yeast BB579 growth reduction in restrictive medium | S. cerevisiae BB579 growth, OD615, 48 h | inhibition, % at 10 µM | 140,000 compounds, 0.51% hits | AID 804;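 active = inhibition above a set limit, 3 SD over the mean compound inhibition, cut at about 44% in these data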
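Assay system – yeast BB579 (DeaD) · Dosing – single compound dose of 10 µM, 0.25% DMSO final · Detection – OD615 turbidity measurement · Buffer or medium – CSMM-D restrictive synthetic medium containing dextrose (glucose) · Benchmarks – positive control amphotericin B 10 µg/mL · Incubation – 48 h exposure, 30 °C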
INS promoter inh: TRM-6 insulin promoter activity inhibition | 130,000 compounds, 0.9% hits | inhibition, % at 2 µM | TRM-6 cells (human fetal islet line), insulin promoter-eGFP reporter, imaging; reporter expression induced with tamoxifen;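 active = inhibition above the mean plus 3 SD, with well images judged a real hit on visual review, cut at about 60% in these data, passing the limit was not always enough; inconclusive = inhibition over the cutoff but images rejected on review; inactive = inhibition not above the cutoff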
RAM network inh: inhibitors of the yeast RAM network | S. cerevisiae dse1pr::URA3 reporter, 5-FOA growth OD615, 2 d; analog-sensitive cbk1-as2 kinase mutant strain | inhibition, % at 50 µM | 190,000 compounds, 1.8% hits | AID 868;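 active = inhibition above a set limit, 3 SD over mean compound inhibition, cut at about 8.4% in these data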;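 note: inhibition rescues growth on 5-FOA so higher OD means more RAM inhibition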
Yeast life ext: extends the lifespan of yeast | S. cerevisiae growth with nicotinamide, OD615; deaD strain in restrictive glucose medium | inhibition of the nicotinamide effect, % at 10 µM | 130,000 compounds, 0.68% hits;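 active = inhibition above a set limit, placed 3 SD over the median of all compounds, cut at about 26% in these data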
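Test system – modified budding yeast, DeaD strain · Compound – single dose 10 µM compound, 0.25% DMSO · Times – culture preincubation 4 h, compound exposure 48 h, both 30 °C · Detection – optical density (absorbance) at 615 nm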
Hits are given with their value. Hits are enriched below; roughly 3.1% of the tested compounds scored in any of these assays.

`O=S1(=O)Nc2c(ccc3cccnc23)-c2ccccc21` gave Insulin prom up inactive, BB579 growth dn 100, RAM network inh inactive and Yeast life ext inactive.
For Cc1ccc(/C(N)=N/OC(=O)c2ccc(C)cc2Cl)cc1 the results were Insulin prom up inactive, BB579 growth dn 58, INS promoter inh inactive, RAM network inh inactive and Yeast life ext inactive.
For COC(=O)c1ccc(Cl)c(NC(C)=O)c1 the results were Insulin prom up inactive, BB579 growth dn inactive, INS promoter inh inactive, RAM network inh inactive and Yeast life ext inactive.
`COc1ccc(NS(=O)(=O)c2ccc(N3CCOCC3)c(NC(=O)c3ccc(OC)cc3)c2)cc1` gave Insulin prom up inactive, BB579 growth dn inactive, INS promoter inh inactive, RAM network inh 8.6 and Yeast life ext inactive.
CCC(=O)Nc1ccc(C(=O)Nc2cccc(C)n2)cc1 was read as RAM network inh inactive.
Cc1noc(C)c1COc1cccc(C(=O)OC(C)C#N)c1 (configuration not stated) was read as Insulin prom up inactive and RAM network inh inactive.
`CCS(=O)(=O)c1ccc(O)c(NC(=O)Nc2ccc(C(C)(C)C)cc2)c1` gave Insulin prom up inactive.
For CC(C)(C)NC(=O)C(c1ccc(O)cc1)N(C(=O)CCC(=O)Nc1nccs1)c1ccc(F)cc1 (configuration not stated) the results were Insulin prom up inactive, INS promoter inh inactive and RAM network inh inactive.
`CCN(CC)C(=O)C(=O)c1cccn1-c1ccccc1C#N` gave Insulin prom up inactive, BB579 growth dn inactive, INS promoter inh 100.0, RAM network inh inactive and Yeast life ext inactive.
`C(=C\c1nc(-c2cccnc2)no1)/c1ccccc1` gave Insulin prom up inactive, INS promoter inh 70 and RAM network inh inactive.
For O=S(=O)(Nc1nc2ccccc2nc1Cl)c1ccccc1 the results were Insulin prom up inactive, BB579 growth dn inactive, RAM network inh inactive and Yeast life ext 30.0.
For Cc1ccc(Sc2cnn(-c3ccccc3)c(=O)c2Cl)cc1 the results were Insulin prom up inactive, BB579 growth dn inactive, RAM network inh inactive and Yeast life ext 31.
C=C(C)COc1ccc(-c2[nH]ncc2-c2ccccc2)c(O)c1 was read as Insulin prom up inactive, BB579 growth dn 88, INS promoter inh inactive, RAM network inh inactive and Yeast life ext inactive.
For CC1CCCC(C)N1C(=O)CSc1nnc(-c2cccs2)o1 (configuration not stated) the results were Insulin prom up 3.5, BB579 growth dn inactive, INS promoter inh inactive, RAM network inh inactive and Yeast life ext inactive.
Screening O=[N+]([O-])c1ccccc1-c1ccc(C(=S)N2CCCC2)o1 returned Insulin prom up inactive and RAM network inh inactive.
For O=C(Cc1cccs1)Nc1nc(-c2cccnc2)cs1 the results were Insulin prom up inactive.
Screening CCOC(=O)c1cnn(-c2nc(-c3ccc(F)cc3)cs2)c1C(F)(F)F returned BB579 growth dn inactive, INS promoter inh inactive, RAM network inh 9.2 and Yeast life ext inactive.
`O=S(=O)(Nc1nc2ccccc2nc1Cl)c1ccc2ccccc2c1` gave Insulin prom up inactive, BB579 growth dn inactive, INS promoter inh inactive, RAM network inh inactive and Yeast life ext 41.4.
`COc1ccc2nc(C)cc(N3CC(C)OC(C)C3)c2c1` (configuration not stated) gave Insulin prom up inactive, BB579 growth dn inactive, INS promoter inh 90.9, RAM network inh inactive and Yeast life ext inactive.
`COC(=O)c1cccc(S(=O)(=O)N(Cc2ccco2)Cc2cc3ccc(OC)cc3[nH]c2=O)c1` gave Insulin prom up inactive, BB579 growth dn inactive, INS promoter inh inactive, RAM network inh inactive and Yeast life ext inactive.
